Screens as filed in PubChem.
This excerpt belongs to a sample that is enriched for hits.
CHOP inh: blocks CHOP induction under ER stress | CHO-K1 CHOP-promoter luciferase, tunicamycin-induced, 15-18 h | inhibition, % at 10 µM | 3.8% of 220,000 active | AID 2732;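 active = compounds that reduced the stress-induced luciferase reporter signal by more than about 70% of percent inhibition, limit read from the data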;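 also: 0% = tunicamycin plus vehicle and 100% = wells without tunicamycin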
TbMetRS inhib: Trypanosoma brucei MetRS inhibition. inhibition, % at 11.9 µM. 0.4% of 360,000 active. purified T. brucei MetRS, ATP depletion, Kinase-Glo luminescence;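 active = inhibition above a per-plate cutoff of the control wells' mean inhibition plus 3 SD, cut at about 5.5% in these data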;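 also: 0% = DMSO wells median and 100% = median of wells with control inhibitor compound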
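Measured by: Kinase-Glo luciferase luminescence reporting remaining unconsumed ATP. Material: purified T. brucei MetRS enzyme. Doses: 11.9 µM compound single dose, 0.9% DMSO. Medium: HEPES buffer containing pyrophosphatase, BSA, spermine, DTT. Times: 15 min preincubation, 2 h reaction, all 25 °C. Reagent: methionine, ATP and bulk E. coli tRNA.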
CHOP UPR activ: apoptotic UPR (CHOP) activation; CHO-CHOP luciferase reporter, luminescence; percent of tunicamycin response over DMSO baseline; activation, % at 10 µM; 0.34% of 330,000 active; AID 449763;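 active = at 10 µM dose, activation of 40% or more, normalized to positive control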;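 also: 100% = tunicamycin at 10 µg/mL and 0% = DMSO alone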
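assay system = CHO CHOP reporter cells | amount = 500 CHO-CHOP cells per well | buffer or medium = F12 with 10% FBS | incubation = 16-18 h cell attachment, then 6 h compound exposure, 37 °C | detection = luminescence read with Steady-Glo | read-out = percent activation relative to tunicamycin control | controls = tunicamycin high control, DMSO low control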
UPR XBP1 act: adaptive UPR (XBP1) activation; CHO-XBP1 luciferase reporter, IRE1-XBP1 UPR activation, luminescence; percent of tunicamycin response, DMSO as zero; activation, % at 20 µM; 0.33% of 330,000 active; AID 463104;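 active = versus positive control, 20 µM dose yields 30% or more activation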;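 also: 100% = tunicamycin at 10 µg/mL and 0% = DMSO only wells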
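Material: CHO-XBP1 cells stably carrying IRE1-XBP1-driven luciferase reporter / Amount: 1000 cells per well / Compound: 20 µM, 1% DMSO / Times: 6 h treatment, 37 °C / Detection: luciferase luminescence / Measure: % activation of reporter signal versus tunicamycin and DMSO controls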
V-ATPase pHluor: alters yeast V-ATPase proton transport; S. cerevisiae, pHLuorin cytosolic pH fluorescence; response, % at 10 µM; 0.37% of 350,000 active; AID 504577; in the data active = response mostly above about 7.3%, no sharp cut-off; inactive = mostly below about 5.4%; also: actives read high
* = called active by the depositor; / = no result given.

SMILES	CHOP inh	TbMetRS inhib	CHOP UPR activ	UPR XBP1 act	V-ATPase pHluor
Cc1occc1C(=O)Nc1nccs1	-14	0	-1	0	0
O=C1NC(=O)C(CC(=O)N(Cc2ccco2)C2(C(=O)NC3CCCC3)CCCCC2)N1 (stereo not drawn)	27	-1	5	0	-4
O=C(Nc1ccn(Cc2ccccc2F)n1)c1ccc(COc2ccccc2Cl)cc1	74*	0	1	3	3
O=C(/C=C/c1ccc(Cl)c([N+](=O)[O-])c1)Nc1ccc(N2CCCC2)c(Cl)c1	96*	0	5	9	2
FC(F)(F)c1cc(-c2cccs2)nc(-n2cc(Cl)cn2)n1	85*	-1	0	2	0
Cc1ccc(SCC(=O)NC(=O)NC(C)C)c(C)c1	21	0	-1	0	0
Cc1[nH]c2ccccc2c1C(=O)C(=O)NCc1nnnn1-c1ccc(F)c(F)c1	/	0	/	/	0
O=C(Nc1cccc(O)c1)c1cc2nc(-c3ccccc3)cc(-c3ccccc3)n2n1	84*	0	5	5	7
Cc1cc(C)nc(NS(=O)(=O)c2ccc(NC(=O)c3ccccc3[N+](=O)[O-])cc2)n1	/	-2	0	-3	3
Cc1ccc2nc(Nc3ccccc3)c(/C=N/O)c(=O)n2c1	14	-2	1	0	-2
Cc1cccc(NC(=O)c2nc[nH]c2C(=O)N[C@@H](Cc2ccccc2)C(=O)OC(C)(C)C)c1	74*	0	0	28	-3
COc1ccc(C=C2C(=O)c3ccccc3C2=O)cc1O	-17	-1	2	-2	9
O=C(Cc1ccccc1)Nc1nc(=O)c2ccccc2s1	20	-1	2	0	0
O=C1C(Cl)=C(N2CCCCCC2)C(=O)N1c1ccccc1	51	0	-3	0	0
S=c1[nH]nc(CN2CCCCC2)n1-c1ccc(Cl)cc1	18	1	0	2	6
O=C(Oc1ccc2c(c1)OCO2)C12CC3CC(CC(C3)C1)C2	52	0	1	-3	-2
CCOC(=O)n1c(=O)n(Cc2ccc(Cl)cc2Cl)c2ccccc21	81*	-1	0	-3	0
COc1ccc(C(=O)/C=C/c2ccc(O)cc2)c2c1CC(O)C(C)(C)O2 (stereo not drawn)	/	-1	-2	-2	-2
COc1ccccc1NC(=S)NC(=O)CCCOc1ccc(Cl)cc1Cl	77*	1	-1	-1	0
O=C(Nc1cc(Cl)ccc1O)c1snnc1-c1ccccc1	82*	0	0	1	3
COc1ccc(-c2cc(-c3ccc(Br)cc3)nc3ncnn23)cc1OC	79*	-1	-1	-2	-8
COc1ccccc1-n1cnc2c(c1=O)c1nc3ccccc3nc1n2-c1ccc(C)c(C)c1	84*	-1	/	/	-3
CCCC(O)(c1ccc(Cl)cc1)C(CN1CCOCC1)c1ccccc1 (stereo not drawn)	90*	-1	0	0	2
COc1cc(OC)cc(-c2cc3nc(C)c(CCC(=O)NCc4ccccc4)c(C)n3n2)c1	84*	-1	-8	-6	2
CC(C)[C@H](NC(=O)c1ccccc1F)C(=O)NCc1ccc(S(N)(=O)=O)cc1	/	0	3	1	-1
SMILES	CHOP inh	TbMetRS inhib	CHOP UPR activ	UPR XBP1 act	V-ATPase pHluor
Cc1ccc2cc3c(NC(=O)C(C)C)nn(C)c3nc2c1	78*	0	-2	0	-2
CN(c1ccccc1)c1ccc(/C=C(\CCC(=O)O)c2nc3ccccc3s2)cc1[N+](=O)[O-]	100*	0	-2	-1	1
CN(CC(=O)Nc1cccc(Cl)c1)C1=NS(=O)(=O)c2ccccc21	/	0	-1	-1	3
O=C(O)CCn1cc(C2CC(c3ccccc3)=NN2c2ccccc2)c(-c2ccccc2)n1 (stereo not drawn)	80*	0	0	0	1
Cc1ccc(S(=O)(=O)Nc2ccc(C(OC(=O)c3ccccc3[N+](=O)[O-])(C(F)(F)F)C(F)(F)F)cc2)cc1	76*	0	4	-1	-4
CC(C)c1cn(CC[C@@H]2CC[C@@H](NC(=O)C3CCCCC3)[C@@H](CO)O2)nn1	/	0	/	/	/
O=C(O)CNC(=O)CCCn1nnc2ccccc2c1=O	6	0	3	-2	4
COc1ccc(C(=O)NNC(=O)c2ccc(C(C)(C)C)cc2)cc1	84*	0	-2	0	1
CC(C)=C1C2CCC1C(C(=O)NCc1ccccc1)C2C(=O)O (stereo not drawn)	82*	-1	1	0	3
Cc1cc(C)c(C#N)c(SCc2ccccc2F)n1	24	0	1	1	14*
O=C(CCl)c1ccc2c(c1)CCN2C(=O)C1CC1	109*	/	-9	-11	/
CSc1ccc(CN2C(=O)C(C)ON=C2c2ccccc2F)cc1 (stereo not drawn)	/	0	/	/	/
Cc1ccc(-c2nc3ccccn3c2C=O)cc1	14	0	2	4	2
Cc1cc(C)c(C)c(S(=O)(=O)NC2CCN(Cc3ccccc3)CC2)c1C	79*	-1	-2	-1	-1
Cc1ccc(Cn2ccc(-c3cnc(-c4ccccc4)s3)n2)cc1	87*	-1	8	-2	2
Cn1c(=O)c2c(ncn2CC(=O)Nc2nc(-c3ccccc3Cl)cs2)n(C)c1=O	19	0	-1	0	-2
Brc1ccc(-c2nc3c4ccccc4ccn3c2Cc2ccccc2)cc1	/	-1	/	/	1
O=C1C=C(NC2=CC3OC(c4ccccc4)OCC3OC2=O)CCC1 (stereo not drawn)	95*	0	/	/	3
CC(OC(=O)C1CCCCC1)C(=O)Nc1cccc([N+](=O)[O-])c1 (stereo not drawn)	/	0	3	-3	0
Cc1cc(OCC(=O)Nc2cc(-c3nn4c(C)nnc4s3)ccc2C)ccc1Cl	95*	0	5	0	1
Cc1ccccc1CSCC(=O)c1c(N)n(CC(C)C)c(=O)n(C)c1=O	81*	-1	1	-4	0
CCOc1ccc(C2/C(=C(/O)c3ccc(S(=O)(=O)N4CCCCC4)cc3)C(=O)C(=O)N2CCCOC)cc1OC (stereo not drawn)	/	0	1	-2	3
CCCCCCn1c(=O)n2n(c1=O)C[C@]1(OC(=O)NC3CCCC3)CN(S(=O)(=O)c3ccc(C)cc3)C[C@]1(O)C2	/	0	/	/	-1
Cc1cccc(NC(=O)Nc2ccc(Oc3c(F)c(F)c(F)c(F)c3F)cc2)c1	10	0	1	2	3
Cc1c(N=C2C(=O)Nc3ccccc32)c(=O)n(-c2ccccc2)n1C	48	-1	-1	0	9.3*
Cn1c2ccccc2c2nnc(SCC(=O)NC3CCCC3)nc21	/	0	-1	1	0
CCN(CC)CCCNC(=O)CNC(=O)c1nn(-c2ccc(OC)cc2OC)c(=O)c2ccccc12	/	0	/	/	/
